Assay results collected from several papers.
Protocols differ between the studies behind these lines.
Target: Calcium/calmodulin-dependent protein kinase type II subunit delta (CAMK2D, Homo sapiens, UniProt Q13557)

SMILES | effect on | action | technique | concentration | quantity | result
c1ccc(CNc2nc(N3CCOc4ccccc43)nc3c2CCCC3)cc1 | target engagement in cells | inhibitor | chemoproteomics | 20 mM | inhibition | -17.7%
CC/C(=N\NC(=O)NCc1cccc(O)c1)c1ccc(O)c(C)c1O | enzyme activity | inhibitor |  | 0.1 µM | inhibition | -4.9%
CNC(=O)c1cc(Oc2ccc(NC(=O)Nc3ccc(Cl)c(C(F)(F)F)c3)cc2)ccn1 | enzyme activity | inhibitor |  | 0.3 µM | inhibition | 56%
Nc1ncnc2occ(-c3ccc(NC(=O)Nc4cc(C(F)(F)F)ccc4F)cc3)c12 | cell-free assay | inhibitor |  | 20 µM | remaining signal | 94%
COc1ccc2c(c1)O[C@H](c1ccc(OC)c(OC)c1)C[C@@H]2NC(=O)C1(c2ccc3c(c2)OC(F)(F)O3)CC1 | cell-free assay |  | competition with immobilised ligand | 1 µM | remaining binding | 100%
COc1cc2ncnc(Nc3ccc(Oc4ccccc4)c(C)c3C)c2cc1OC | enzyme activity | inhibitor |  | 1 µM | inhibition | 2%
CC(C)(C)c1nc(-c2cccc(NS(=O)(=O)c3c(F)cccc3F)c2F)c(-c2ccnc(N)n2)s1 | enzyme activity | inhibitor | radiometric | 1 µM | remaining activity | 97%
CSc1cccnc1N1CCN(Cc2nc3ccccc3[nH]2)CC1 | cell-free assay |  | competition with immobilised ligand | 1 µM | remaining binding | 100%
COc1cccc2c(NCc3ccccc3)nc(-n3c(N)nc4ccccc43)nc12 | target engagement in cells | inhibitor | chemoproteomics | 20 mM | inhibition | -14.3%
C#Cc1cccc(Nc2ncnc3cc(OCCOC)c(OCCOC)cc23)c1 | cell-free assay |  |  | 0.5 µM | remaining signal | 95.1%
CC(C)c1ccc(NC(=O)c2cccs2)c(-c2nc3ccccc3[nH]c2=O)c1 | enzyme activity | inhibitor |  | 1 µM | activity vs control | 102%
NS(=O)(=O)c1cc(NC(=O)Cc2ccccc2)ccc1Oc1cccc(Cl)c1 | cell-free assay |  | competition with immobilised ligand | 1 µM | remaining binding | 97%
Cc1ccc(Nc2nccc(N(C)c3ccc4c(C)n(C)nc4c3)n2)cc1S(N)(=O)=O | enzyme activity | inhibitor |  | 0.3 µM | inhibition | 63%
N#CCCc1ccc2c(c1)-c1[nH]c3ccc([N+](=O)[O-])cc3c1CC(=O)N2 | cell-free assay |  |  | 0.5 µM | remaining signal | 57.8%
NS(=O)(=O)c1cc(NC(=O)C2(c3ccccc3Cl)CC2)ccc1Oc1cccc(Cl)c1 | cell-free assay |  | competition with immobilised ligand | 1 µM | remaining binding | 100%
Cc1ccc(-n2nc(C(C)(C)C)cc2NC(=O)Nc2ccc(OCCN3CCOCC3)c3ccccc23)cc1 | enzyme activity | inhibitor |  | 10 µM | inhibition | 22%
C[S+]([O-])c1ccc(-c2nc(-c3ccncc3)c(-c3ccc(F)cc3)[nH]2)cc1 (stereo not drawn) | cell-free assay |  |  | 0.5 µM | remaining signal | 103%
CCN(CC)c1ccc(C2=NNC(=O)CC2C)cc1[N+](=O)[O-] (stereo not drawn) | enzyme activity | inhibitor |  | 10 µM | remaining activity | 104%
O=C(Nc1cnn(-c2csc(C(=O)NC3COC3)c2)c1)Nc1c(F)cccc1Cl | enzyme activity | inhibitor |  | 5 µM | remaining activity | 93.5%
CC(=O)N1CCC(c2ccc(C(=O)NC(=N)N)cc2C(F)(F)F)CC1 | cell-free assay |  | competition with immobilised ligand | 1 µM | remaining binding | 100%
Cc1sc(C(=O)NC2COC2)cc1-n1cc(NC(=O)Nc2c(F)cccc2Cl)cn1 | enzyme activity | inhibitor |  | 10 µM | remaining activity | 91.3%
O=C(O)[C@@H]1[C@@H](Cn2nnc3ccccc3c2=O)CC[C@H]1C(=O)c1ccc(OCCC2CCOCC2)cc1 | cell-free assay |  | competition with immobilised ligand | 1 µM | remaining binding | 100%
Cc1ccc(C(=O)Nc2ccc(CN3CCN(C)CC3)c(C(F)(F)F)c2)cc1C#Cc1cnc2cccnn12 | enzyme activity |  |  | 23.5 nM | remaining activity | 96%
CC(C)(O)c1cncc(-c2nc3ccc(F)cc3n2C2CC2)c1 | cell-free assay |  | competition with immobilised ligand | 1 µM | remaining binding | 100%
CCN(CC)CCNC(=O)c1c(C)[nH]c(/C=C2\C(=O)Nc3ccc(F)cc32)c1C | enzyme activity | inhibitor |  | 0.3 µM | inhibition | 92%
O=C1Nc2ccc(Cl)cc2C1=Cc1cc(Cl)c(O)c(Cl)c1 | cell-free assay |  |  | 0.5 µM | remaining signal | 80.2%
Nc1c(C(=O)NCc2ccc(C(=O)NCCCC3CCCCC3)cc2)cnn1-c1ccccc1 | cell-free assay |  | competition with immobilised ligand | 0.1 µM | remaining binding | 100%
